# Calls of active or inactive are those of the source. The rule behind the calls is not given here.
# Key:
# [1] = Cmax in mouse at 5 mg/kg, po; format: ADME, organism-based; set-up: dose 5 mg/kg, route oral; settings: in vivo
# [2] = Ratio of drug uptake in brain to plasma in iv dosed mouse measured after 5 to 30 mins; format: ADME, organism-based; settings: brain and plasma, read-out: BPR
# Mus musculus [3] = test: Antiinflammatory activity against ovalbumin-induced allergic lung inflammation BALB/c mouse model assessed as reduction in eosinophils in brochoalveolar lavage fluid at 1 mg/kg, po bid administered on day 29 to 31 post ovalbumin challenge measured 8 hrs post last challenge relative to vehicle-treated control; format: functional
# Procedure, shortened: (§1)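 Balb/c mice sensitized with ovalbumin by IP injection on days 1 and 14, then challenged intranasally with 100 μg ovalbumin on days 29, 30 and 31. Compound in saline given orally starting 30 min before each challenge; groups of six mice. Sham groups were saline-sensitized and allergen-challenged. BAL taken 8 h after the last challenge, with differential cell counts on slides.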
# [4] = target: Neuronal acetylcholine receptor; alpha4/beta2 (Homo sapiens, UniProt P17787+P43681); test: Inhibition of human alpha4beta2 nAChR at 10 uM by binding assay
# Cytochrome P450 3A4 = Cytochrome P450 3A4 (Homo sapiens, UniProt P08684); test: Inhibition of CYP3A4 (unknown origin); format: ADME
# Chain of Cytochrome P450 3A4 (P08684 whole entry, canonical isoform): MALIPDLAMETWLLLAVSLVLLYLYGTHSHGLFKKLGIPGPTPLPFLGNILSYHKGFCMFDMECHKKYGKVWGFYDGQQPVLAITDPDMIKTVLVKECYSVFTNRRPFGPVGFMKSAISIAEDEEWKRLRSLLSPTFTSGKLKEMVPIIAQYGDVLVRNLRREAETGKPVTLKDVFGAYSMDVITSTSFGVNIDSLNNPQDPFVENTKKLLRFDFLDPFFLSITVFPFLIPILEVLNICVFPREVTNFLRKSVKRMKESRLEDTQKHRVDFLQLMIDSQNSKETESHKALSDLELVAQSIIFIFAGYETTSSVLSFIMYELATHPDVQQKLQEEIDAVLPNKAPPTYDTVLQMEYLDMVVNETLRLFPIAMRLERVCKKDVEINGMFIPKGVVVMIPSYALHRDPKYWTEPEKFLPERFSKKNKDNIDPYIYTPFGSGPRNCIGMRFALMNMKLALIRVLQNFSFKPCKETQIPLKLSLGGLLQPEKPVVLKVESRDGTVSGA
# Procedure, shortened: (§2)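 Each of five Cyp isoforms assayed with single probe substrates rather than a substrate cocktail. Run in duplicate at Cerep. IC50 lines come from a 5-concentration titration curve.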
# Cytochrome P450 2C9 = Cytochrome P450 2C9 (Homo sapiens, UniProt P11712); test: Inhibition of CYP2C9 (unknown origin); format: ADME; procedure, shortened: as §2
# Chain of Cytochrome P450 2C9 (P11712 whole entry): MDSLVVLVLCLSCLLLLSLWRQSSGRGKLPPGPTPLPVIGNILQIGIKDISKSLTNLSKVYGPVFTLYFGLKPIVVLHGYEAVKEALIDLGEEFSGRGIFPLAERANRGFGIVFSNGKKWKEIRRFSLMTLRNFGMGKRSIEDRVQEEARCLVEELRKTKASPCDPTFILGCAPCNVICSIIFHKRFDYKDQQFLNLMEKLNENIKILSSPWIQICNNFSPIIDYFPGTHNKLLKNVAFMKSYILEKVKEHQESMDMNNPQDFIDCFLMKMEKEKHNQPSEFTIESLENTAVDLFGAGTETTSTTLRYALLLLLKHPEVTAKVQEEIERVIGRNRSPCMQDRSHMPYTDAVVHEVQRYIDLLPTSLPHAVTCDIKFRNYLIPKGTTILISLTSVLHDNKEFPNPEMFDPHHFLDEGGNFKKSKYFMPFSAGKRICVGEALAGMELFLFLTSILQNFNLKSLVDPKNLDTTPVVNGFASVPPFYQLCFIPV
# Cytochrome P450 2C19 = Cytochrome P450 2C19 (Homo sapiens, UniProt P33261); test: Inhibition of CYP2C19 (unknown origin); format: ADME; procedure, shortened: as §2
# Chain of Cytochrome P450 2C19 (P33261 whole entry): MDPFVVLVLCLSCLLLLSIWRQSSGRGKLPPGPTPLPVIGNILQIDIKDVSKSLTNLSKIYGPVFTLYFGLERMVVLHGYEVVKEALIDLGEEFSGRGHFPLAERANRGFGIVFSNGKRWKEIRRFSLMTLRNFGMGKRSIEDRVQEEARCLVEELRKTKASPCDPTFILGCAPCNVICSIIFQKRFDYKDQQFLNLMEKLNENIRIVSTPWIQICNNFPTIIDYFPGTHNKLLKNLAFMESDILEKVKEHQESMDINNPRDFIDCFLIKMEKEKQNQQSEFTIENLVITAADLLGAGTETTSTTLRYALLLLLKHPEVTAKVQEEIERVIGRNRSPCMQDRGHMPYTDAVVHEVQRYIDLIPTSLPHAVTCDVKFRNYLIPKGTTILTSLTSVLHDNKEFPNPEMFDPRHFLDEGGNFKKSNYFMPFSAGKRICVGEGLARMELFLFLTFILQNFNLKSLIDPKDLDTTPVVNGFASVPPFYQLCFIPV
# Mus musculus [5] = test: Antiinflammatory activity against ovalbumin-induced allergic lung inflammation BALB/c mouse model assessed as reduction in eosinophils in brochoalveolar lavage fluid at 5 mg/kg, po bid administered on day 29 to 31 post ovalbumin challenge measured 8 hrs post last challenge relative to vehicle-treated control; format: functional; procedure, shortened: as §1
# [6] = Clearance in rat at 1 mg/kg, iv; format: ADME, organism-based; set-up: dose 1 mg/kg, route intravenous; settings: in vivo
# Mus musculus [7] = test: Antiinflammatory activity against ovalbumin-induced allergic lung inflammation BALB/c mouse model assessed as reduction in neutrophils in brochoalveolar lavage fluid at 0.2 mg/kg, po bid administered on day 29 to 31 post ovalbumin challenge measured 8 hrs post last challenge relative to vehicle-treated control; format: functional, organism-based; set-up: dose 0.2 mg/kg; settings: Bronchoalveolar lavage; procedure, shortened: as §1
# Mus musculus [8] = test: Antiinflammatory activity against ovalbumin-induced allergic lung inflammation BALB/c mouse model assessed as reduction in total blood cells in brochoalveolar lavage fluid at 5 mg/kg, po bid administered on day 29 to 31 post ovalbumin challenge measured 8 hrs post last challenge relative to vehicle-treated control; format: functional; procedure, shortened: as §1
# [9] = Cmax in rat at 15 mg/kg, po; format: ADME, organism-based; set-up: dose 15 mg/kg, route oral; settings: in vivo
# Cytochrome P450 2D6 = Cytochrome P450 2D6 (Homo sapiens, UniProt P10635); test: Inhibition of CYP2D6 (unknown origin); format: ADME; procedure, shortened: as §2
# Chain of Cytochrome P450 2D6 (P10635 whole entry): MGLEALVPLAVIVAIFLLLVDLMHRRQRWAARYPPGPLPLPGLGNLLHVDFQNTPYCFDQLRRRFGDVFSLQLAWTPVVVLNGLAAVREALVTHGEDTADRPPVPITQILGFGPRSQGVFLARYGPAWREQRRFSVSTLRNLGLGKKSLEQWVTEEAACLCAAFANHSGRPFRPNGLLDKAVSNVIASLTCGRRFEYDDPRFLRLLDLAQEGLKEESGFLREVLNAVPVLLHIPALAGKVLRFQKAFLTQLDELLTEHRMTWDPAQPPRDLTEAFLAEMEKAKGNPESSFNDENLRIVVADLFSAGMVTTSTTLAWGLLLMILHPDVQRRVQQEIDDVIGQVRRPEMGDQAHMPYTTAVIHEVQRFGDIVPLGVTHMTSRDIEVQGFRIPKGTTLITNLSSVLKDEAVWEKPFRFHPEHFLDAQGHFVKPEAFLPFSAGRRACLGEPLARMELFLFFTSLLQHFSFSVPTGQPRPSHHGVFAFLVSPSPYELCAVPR
# [10] = target: Voltage-gated inwardly rectifying potassium channel KCNH2 (Homo sapiens, UniProt Q12809); test: Inhibition of human ERG by whole-cell voltage clamp assay
# Chain of Voltage-gated inwardly rectifying potassium channel KCNH2 (Q12809 whole entry): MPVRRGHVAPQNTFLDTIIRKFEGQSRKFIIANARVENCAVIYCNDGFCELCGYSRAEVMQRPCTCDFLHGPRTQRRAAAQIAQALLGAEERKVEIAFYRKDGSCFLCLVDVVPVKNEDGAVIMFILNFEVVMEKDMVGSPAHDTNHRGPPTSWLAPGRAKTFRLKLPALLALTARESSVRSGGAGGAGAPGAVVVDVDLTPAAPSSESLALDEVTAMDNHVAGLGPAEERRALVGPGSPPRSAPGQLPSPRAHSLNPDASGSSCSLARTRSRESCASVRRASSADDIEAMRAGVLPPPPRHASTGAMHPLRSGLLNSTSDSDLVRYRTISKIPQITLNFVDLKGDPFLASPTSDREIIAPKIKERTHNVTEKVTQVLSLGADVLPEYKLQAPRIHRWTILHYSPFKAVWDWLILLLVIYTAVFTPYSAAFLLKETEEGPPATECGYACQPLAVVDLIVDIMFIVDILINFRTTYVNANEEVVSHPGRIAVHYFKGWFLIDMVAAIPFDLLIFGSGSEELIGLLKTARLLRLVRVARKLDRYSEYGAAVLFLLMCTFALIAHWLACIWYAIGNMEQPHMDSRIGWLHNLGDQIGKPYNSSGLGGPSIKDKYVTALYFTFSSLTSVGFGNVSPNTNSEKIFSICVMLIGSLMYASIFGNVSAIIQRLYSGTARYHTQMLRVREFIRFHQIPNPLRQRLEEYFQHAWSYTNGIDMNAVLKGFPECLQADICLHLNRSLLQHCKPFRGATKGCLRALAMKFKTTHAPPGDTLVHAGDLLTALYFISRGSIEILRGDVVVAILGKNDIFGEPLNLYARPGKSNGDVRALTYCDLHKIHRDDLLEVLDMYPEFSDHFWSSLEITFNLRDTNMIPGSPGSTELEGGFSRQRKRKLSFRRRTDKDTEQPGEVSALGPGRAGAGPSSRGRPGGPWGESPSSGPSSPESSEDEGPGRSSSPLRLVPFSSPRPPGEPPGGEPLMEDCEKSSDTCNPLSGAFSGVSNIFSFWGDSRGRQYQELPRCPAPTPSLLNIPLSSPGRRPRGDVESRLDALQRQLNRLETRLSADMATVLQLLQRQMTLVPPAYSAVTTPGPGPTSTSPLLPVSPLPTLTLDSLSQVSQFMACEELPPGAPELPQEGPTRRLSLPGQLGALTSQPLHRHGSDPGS
# Mus musculus [11] = test: Antiinflammatory activity against ovalbumin-induced allergic lung inflammation BALB/c mouse model assessed as reduction in total blood cells in brochoalveolar lavage fluid at 0.2 mg/kg, po bid administered on day 29 to 31 post ovalbumin challenge measured 8 hrs post last challenge relative to vehicle-treated control; format: functional, organism-based; set-up: dose 0.2 mg/kg; procedure, shortened: as §1
# [12] = Oral bioavailability in rat at 15 mg/kg; format: ADME, organism-based; settings: in vivo
# Cytochrome P450 1A2 = Cytochrome P450 1A2 (Homo sapiens, UniProt P05177); test: Inhibition of CYP1A2 (unknown origin); format: ADME; procedure, shortened: as §2
# Chain of Cytochrome P450 1A2 (P05177 whole entry): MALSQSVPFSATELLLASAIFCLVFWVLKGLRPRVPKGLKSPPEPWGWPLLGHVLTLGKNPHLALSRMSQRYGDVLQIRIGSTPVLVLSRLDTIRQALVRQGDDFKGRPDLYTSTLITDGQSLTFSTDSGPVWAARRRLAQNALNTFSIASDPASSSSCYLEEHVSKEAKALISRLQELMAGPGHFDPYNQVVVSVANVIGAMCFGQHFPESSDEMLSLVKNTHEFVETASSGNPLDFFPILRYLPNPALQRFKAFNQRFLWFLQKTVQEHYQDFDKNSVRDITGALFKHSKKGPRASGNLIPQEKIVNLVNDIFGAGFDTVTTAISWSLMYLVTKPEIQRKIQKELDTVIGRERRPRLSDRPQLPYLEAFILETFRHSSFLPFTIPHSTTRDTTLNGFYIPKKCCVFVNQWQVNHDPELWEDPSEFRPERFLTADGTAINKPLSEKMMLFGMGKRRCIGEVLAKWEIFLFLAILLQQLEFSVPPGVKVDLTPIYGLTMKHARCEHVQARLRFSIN
# Mus musculus [13] = test: Antiinflammatory activity against ovalbumin-induced allergic lung inflammation BALB/c mouse model assessed as reduction in total blood cells in brochoalveolar lavage fluid at 1 mg/kg, po bid administered on day 29 to 31 post ovalbumin challenge measured 8 hrs post last challenge relative to vehicle-treated control; format: functional; procedure, shortened: as §1
# Mus musculus [14] = test: Antiinflammatory activity against ovalbumin-induced allergic lung inflammation BALB/c mouse model assessed as reduction in total blood cells in brochoalveolar lavage fluid at 30 mg/kg, po bid administered on day 29 to 31 post ovalbumin challenge measured 8 hrs post last challenge relative to vehicle-treated control; format: functional, organism-based; set-up: dose 30 mg/kg; procedure, shortened: as §1
# [15] = Clearance in mouse at 1 mg/kg, iv; format: ADME, organism-based; set-up: dose 1 mg/kg, route intravenous; settings: in vivo
# Mus musculus [16] = test: Antiinflammatory activity against ovalbumin-induced allergic lung inflammation BALB/c mouse model assessed as reduction in neutrophils in brochoalveolar lavage fluid at 5 mg/kg, po bid administered on day 29 to 31 post ovalbumin challenge measured 8 hrs post last challenge relative to vehicle-treated control; format: functional; settings: Bronchoalveolar lavage; procedure, shortened: as §1
# [17] = Half life in mouse at 1 mg/kg, iv; format: ADME, organism-based; set-up: dose 1 mg/kg, route intravenous; settings: in vivo
# Mus musculus [18] = test: Antiinflammatory activity against ovalbumin-induced allergic lung inflammation BALB/c mouse model assessed as reduction in eosinophils in brochoalveolar lavage fluid at 30 mg/kg, po bid administered on day 29 to 31 post ovalbumin challenge measured 8 hrs post last challenge relative to vehicle-treated control; format: functional, organism-based; set-up: dose 30 mg/kg; procedure, shortened: as §1
# Rattus norvegicus = organism: Rattus norvegicus; test: Inhibition of rat sodium channel site 2 at 10 uM
# Procedure, shortened: (§3)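 Receptor, ion channel and transporter binding panel run at Cerep in duplicate. Percent inhibition measured at 10 μM compound.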
# [19] = Oral bioavailability in mouse at 5 mg/kg; format: ADME, organism-based; settings: in vivo
# [20] = target: Histamine H3 receptor (Homo sapiens) (UniProt Q9Y5N1); test: Inhibition of human histamine H3 receptor at 10 uM; procedure, shortened: as §3
# Chain of Histamine H3 receptor (Homo sapiens) (Q9Y5N1 whole entry): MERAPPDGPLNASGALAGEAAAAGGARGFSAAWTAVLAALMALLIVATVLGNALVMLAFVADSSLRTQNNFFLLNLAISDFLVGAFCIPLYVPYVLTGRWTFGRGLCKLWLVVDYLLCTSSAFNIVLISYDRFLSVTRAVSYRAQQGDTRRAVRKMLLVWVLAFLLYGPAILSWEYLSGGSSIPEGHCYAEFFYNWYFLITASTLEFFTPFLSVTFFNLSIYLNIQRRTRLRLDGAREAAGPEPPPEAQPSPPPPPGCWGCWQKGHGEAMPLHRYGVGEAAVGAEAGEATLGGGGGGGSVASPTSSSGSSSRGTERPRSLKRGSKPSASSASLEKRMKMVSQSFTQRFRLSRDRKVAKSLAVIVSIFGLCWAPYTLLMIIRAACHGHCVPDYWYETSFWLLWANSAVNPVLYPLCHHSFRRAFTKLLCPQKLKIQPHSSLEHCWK
# Mus musculus [21] = test: Antiinflammatory activity against ovalbumin-induced allergic lung inflammation BALB/c mouse model assessed as reduction in neutrophils in brochoalveolar lavage fluid at 30 mg/kg, po bid administered on day 29 to 31 post ovalbumin challenge measured 8 hrs post last challenge relative to vehicle-treated control; format: functional, organism-based; set-up: dose 30 mg/kg; settings: Bronchoalveolar lavage; procedure, shortened: as §1
# [22] = target: Neuronal acetylcholine receptor subunit alpha-7 (Rattus norvegicus, UniProt Q05941); test: Inhibition of biotinylated alpha-bungarotoxin binding to alpha7 nAChR in rat PC12 cells by FACS analysis; format: cell-based, PC-12
# Chain of Neuronal acetylcholine receptor subunit alpha-7 (Q05941 whole entry): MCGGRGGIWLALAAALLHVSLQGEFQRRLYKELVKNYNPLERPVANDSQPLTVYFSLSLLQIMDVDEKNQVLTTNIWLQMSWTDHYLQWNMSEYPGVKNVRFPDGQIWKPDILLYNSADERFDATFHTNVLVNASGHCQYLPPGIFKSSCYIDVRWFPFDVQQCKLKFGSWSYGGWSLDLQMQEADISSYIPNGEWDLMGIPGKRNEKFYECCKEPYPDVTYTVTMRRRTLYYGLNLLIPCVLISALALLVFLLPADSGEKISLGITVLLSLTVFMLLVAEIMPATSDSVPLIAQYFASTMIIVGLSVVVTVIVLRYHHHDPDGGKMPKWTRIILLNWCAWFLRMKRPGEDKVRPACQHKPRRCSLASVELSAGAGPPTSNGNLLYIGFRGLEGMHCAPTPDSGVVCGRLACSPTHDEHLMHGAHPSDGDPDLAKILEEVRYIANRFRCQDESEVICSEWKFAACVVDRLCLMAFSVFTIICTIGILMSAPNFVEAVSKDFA
# Procedure, shortened: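 Rat PC12 cells in binding buffer (PBS, 1.0% FBS, 0.02% sodium azide), 0.1% DMSO; biotinylated α-bungarotoxin 10 nM final, 1 h at room temperature; nonspecific binding defined with 1.5 μM unlabeled toxin. After washing, phycoerythrin-streptavidin 1.0 μg/mL final, 15 min in the dark; read by FACS. Screened at 10 and 1 μM, then eight-point 3-fold dilution IC50; mean of two or more experiments.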
# [23] = Half life in rat at 15 mg/kg, po; format: ADME, organism-based; set-up: dose 15 mg/kg, route oral; settings: in vivo
# [24] = Half life in rat at 1 mg/kg, iv; format: ADME, organism-based; set-up: dose 1 mg/kg, route intravenous; settings: in vivo
# [25] = Half life in mouse at 5 mg/kg, po; format: ADME, organism-based; set-up: dose 5 mg/kg, route oral; settings: in vivo
# Mus musculus [26] = test: Antiinflammatory activity against ovalbumin-induced allergic lung inflammation BALB/c mouse model assessed as reduction in eosinophils in brochoalveolar lavage fluid at 0.2 mg/kg, po bid administered on day 29 to 31 post ovalbumin challenge measured 8 hrs post last challenge relative to vehicle-treated control; format: functional, organism-based; set-up: dose 0.2 mg/kg; procedure, shortened: as §1
# Mus musculus [27] = test: Antiinflammatory activity against ovalbumin-induced allergic lung inflammation BALB/c mouse model assessed as reduction in neutrophils in brochoalveolar lavage fluid at 1 mg/kg, po bid administered on day 29 to 31 post ovalbumin challenge measured 8 hrs post last challenge relative to vehicle-treated control; format: functional; settings: Bronchoalveolar lavage; procedure, shortened: as §1
structure (smiles),measurement,setting,value
COc1ccc(NC(=O)N2CCNC[C@@H]2COc2cccnc2)cc1.Cl,Cmax,[1],950 nM
same,Kp,[2],≤ 0.06
same,inhibition in vivo at 1 mg/kg,Mus musculus [3],48%
same,inhibition,[4],10%
same,IC50,Cytochrome P450 3A4,> 100 µM
same,IC50,Cytochrome P450 2C9,> 100 µM
same,IC50,Cytochrome P450 2C19,> 100 µM
same,inhibition in vivo at 5 mg/kg,Mus musculus [5],74%
same,clearance,[6],86 mL/min/kg
same,inhibition,Mus musculus [7],inactive
same,inhibition in vivo at 5 mg/kg,Mus musculus [8],63%
same,Cmax,[9],751 ng/mL
same,IC50,Cytochrome P450 2D6,> 100 µM
same,IC50,[10],31 µM
same,inhibition,Mus musculus [11],inactive
same,bioavailability,[12],89%
same,IC50,Cytochrome P450 1A2,> 100 µM
same,inhibition in vivo at 1 mg/kg,Mus musculus [13],53%
same,inhibition,Mus musculus [14],inactive
same,clearance,[15],103 mL/min/kg
same,inhibition in vivo at 5 mg/kg,Mus musculus [16],70%
same,half-life,[17],0.65 h
same,inhibition,Mus musculus [18],inactive
same,inhibition,Rattus norvegicus,48%
same,bioavailability,[19],76%
same,inhibition,[20],86%
same,inhibition,Mus musculus [21],inactive
same,IC50,[22],0.019 µM
same,half-life,[23],2.35 h
same,half-life,[24],1.22 h
same,half-life,[25],1.73 h
same,inhibition,Mus musculus [26],inactive
same,inhibition in vivo at 1 mg/kg,Mus musculus [27],61%

# Reference: ChEMBL document CHEMBL3259628, “Discovery of novel 2-((pyridin-3-yloxy)methyl)piperazines as α7 nicotinic acetylcholine receptor modulators for the treatment of inflammatory disorders” (J Med Chem, 2014)
